Common to all, as to assay type: ADME, organism-based
What all share (details): in vivo

The subject of data set [1] is Heart. Kind of data set: Biodistribution in male Sprague-Dawley rat heart at 5 mg/kg, po administered as single dose measured after 8 hrs. Set-up: dose 5 mg/kg, dosed compound name [14C]-apixaban, route oral. The method in brief:
(§1)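 [14C]apixaban (1.0 mg/mL, 20 μCi/mL) in 0.5% Tween 80 in Labrafil, given by oral gavage at 100 μCi/kg to male rats (225-252 g) fasted overnight through 4 h post-dose. One rat per time point. Carcasses frozen in hexane/dry ice and cut into 40 µm sagittal sections. QWBA read on phosphor plates against [14C]glucose standards, reported as µg eq/g. LLOQ 0.037 µg eq/g.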

A further data set has as its system Plasma. Kind of data set: AUC (0 to infinity) in lactating Sprague-Dawley rat plasma at 5 mg/kg, po administered as single dose. Also noted: time infinity, dose 5 mg/kg, dosed compound name [14C]-apixaban, route oral. The method in brief:
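Fasted lactating SD rats received 5 mg/kg [14C]apixaban orally (formulation 5.0 mg/mL, 20 μCi/mL). Oxytocin was injected subcutaneously 15 min before collection, and 1 mL milk was taken under anesthesia by milking machine. Sampling was predose and at 0.5–24 h, 3 rats per time point. Plasma was obtained at 1300g for 10 min. Duplicate 50–100 µL aliquots were counted by LSC for 10 min. AUC was calculated in WinNonlin.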

Data set [2] relates to Lung. The experiment in a line: Biodistribution in male Sprague-Dawley rat lung at 5 mg/kg, po administered as single dose measured after 1 hr. Set-up: dose 5 mg/kg, dosed compound name [14C]-apixaban, route oral. The method in brief:
as §1

Data set [3] deals with Spleen. The experiment in a line: Biodistribution in female Sprague-Dawley rat spleen at 5 mg/kg, po administered as single dose measured after 4 hrs. Also noted: dose 5 mg/kg, dosed compound name [14C]-apixaban, route oral. The essentials: (§2)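 [¹⁴C]Apixaban given by oral gavage at 5 mg/kg (100 μCi/kg) in 0.5% Tween 80 in Labrafil (1.0 mg/mL dosing solution) to rats fasted overnight through 4 h post-dose. One rat per time point; carcass frozen in hexane/dry ice. Quantitative whole-body autoradiography used 40 µm sagittal sections and a phosphor imaging plate calibrated with [¹⁴C]glucose standards (0.001–6.5 μCi/g). Read-out in µg eq apixaban/g; LLOQ 0.037 μg eq/g.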

Data set [4] concerns Lung. Kind of data set: Biodistribution in pregnant Sprague-Dawley rat lung at 5 mg/kg, po administered as single dose measured after 24 hrs. Set-up: dose 5 mg/kg, dosed compound name [14C]-apixaban, route oral.
The test system of data set [5] is Lung. Kind of data set: Biodistribution in female Sprague-Dawley rat lung at 5 mg/kg, po administered as single dose measured after 1 hr. Set-up: dose 5 mg/kg, dosed compound name [14C]-apixaban, route oral. The method in brief:
as §2

Data set [6] deals with Rattus norvegicus. Kind of data set: Biodistribution in male Sprague-Dawley rat salivary gland at 5 mg/kg, po administered as single dose measured after 24 hrs. Also noted: dose 5 mg/kg, dosed compound name [14C]-apixaban, route oral.
For a further data set, the system named is Liver. Kind of data set: Biodistribution in pregnant Sprague-Dawley rat liver at 5 mg/kg, po administered as single dose measured after 1 hr. Set-up: dose 5 mg/kg, dosed compound name [14C]-apixaban, route oral. The essentials: (§3)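 Fasted pregnant SD rats (n=6, 270-319 g) each received one oral gavage dose of [14C]apixaban, 5 mg/kg (100 μCi/kg), in 0.5% Tween 80/Labrafil. One rat was killed at each of 0.5, 1, 4, 8, 24 and 48 h. Carcasses were frozen in hexane/dry ice, cut into 40 µm sagittal sections, exposed to phosphor plates and quantified against [14C]glucose standards as µg eq/g. LLOQ was 0.037 µg eq/g.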

The subject of another data set is Pancreas. Kind of data set: Biodistribution in female Sprague-Dawley rat pancreas at 5 mg/kg, po administered as single dose measured after 1 hr. Set-up: dose 5 mg/kg, dosed compound name [14C]-apixaban, route oral. The method in brief: as §2
A further data set concerns Harderian gland. Kind of data set: Biodistribution in male Sprague-Dawley rat harderian gland at 5 mg/kg, po administered as single dose measured after 24 hrs. Set-up: dose 5 mg/kg, dosed compound name [14C]-apixaban, route oral. The essentials: (§4)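 Fasted male SD rats (225-252 g) each received one oral gavage dose of [14C]apixaban, 5 mg/kg (100 μCi/kg), in 0.5% Tween 80/Labrafil vehicle. One rat was killed per time point, from 0.5 to 168 h. Frozen carcasses were cut into 40 µm sagittal whole-body sections and read by QWBA phosphor imaging against [14C]glucose calibrants. Results are in µg apixaban eq/g; BLQ <0.037 µg eq/g.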

The test system of a further data set is Muscle tissue. Kind of data set: Biodistribution in female Sprague-Dawley rat muscle at 5 mg/kg, po administered as single dose measured after 24 hrs. Also noted: dose 5 mg/kg, dosed compound name [14C]-apixaban, route oral. The essentials: (§5)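 Quantitative whole-body autoradiography was run after a single 5 mg/kg (100 μCi/kg) oral gavage to fasted female or pregnant SD rats, one rat per time point. Carcasses were frozen in hexane/dry ice, and 40 µm sagittal sections were dried at −20°C for at least 48 h. Sections were exposed to a phosphor plate alongside [14C]glucose standards (0.001–6.5 µCi/g). Results are µg eq/g, with LLOQ 0.037 µg eq/g.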

In data set [7] the test system is Brain. The experiment in a line: Biodistribution in pregnant Sprague-Dawley rat brain at 5 mg/kg, po administered as single dose measured after 48 hrs. Also noted: dose 5 mg/kg, dosed compound name [14C]-apixaban, route oral. The method in brief: as §3
Data set [8] deals with Heart. The experiment in a line: Biodistribution in male Sprague-Dawley rat heart at 5 mg/kg, po administered as single dose measured after 1 hr. Also noted: dose 5 mg/kg, dosed compound name [14C]-apixaban, route oral. The method in brief:
as §2

The subject of data set [9] is Rattus norvegicus. The experiment in a line: Biodistribution in pregnant Sprague-Dawley rat kidney cortex at 5 mg/kg, po administered as single dose measured after 48 hrs. Set-up: dose 5 mg/kg, dosed compound name [14C]-apixaban, route oral. The essentials:
as §3

Data set [10] has as its system Rattus norvegicus. The experiment in a line: Biodistribution in female Sprague-Dawley rat pituitary gland at 5 mg/kg, po administered as single dose measured after 24 hrs. Also noted: dose 5 mg/kg, dosed compound name [14C]-apixaban, route oral. The essentials:
as §5

Data set [11] deals with Thymus. The experiment in a line: Biodistribution in male Sprague-Dawley rat thymus at 5 mg/kg, po administered as single dose measured after 72 hrs. Also noted: dose 5 mg/kg, dosed compound name [14C]-apixaban, route oral. The essentials: as §4
Data set [12] can be described thus: Drug level in lactating Sprague-Dawley rat milk at 5 mg/kg, po administered as single dose after 6 hrs. Set-up: dose 5 mg/kg, dosed compound name [14C]-apixaban, route oral.
For another data set, the system named is Blood. Kind of data set: AUC (0 to infinity) in pregnant Sprague-Dawley rat blood at 5 mg/kg, po administered as single dose. Set-up: time infinity, dose 5 mg/kg, dosed compound name [14C]-apixaban, route oral.
Data set [13] deals with Brain. The experiment in a line: Biodistribution in female Sprague-Dawley rat brain at 5 mg/kg, po administered as single dose measured after 4 hrs. Set-up: dose 5 mg/kg, dosed compound name [14C]-apixaban, route oral. The method in brief:
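[14C]Apixaban (1.0 mg/mL, 20 μCi/mL in 0.5% Tween 80 in Labrafil) given as a single oral gavage of 5 mg/kg (100 μCi/kg) to fasted female SD rats, one rat per time point. Carcasses were frozen in hexane/dry ice and cut into 40 µm sagittal sections for QWBA against [14C]glucose standards. Brain radioactivity is reported as µg eq/g, with LLOQ 0.037 µg eq/g.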

Data set [14] has as its system Rattus norvegicus. Kind of data set: Biodistribution in fetal brain of pregnant Sprague-Dawley rat at 5 mg/kg, po administered as single dose measured after 48 hrs. Set-up: dose 5 mg/kg, dosed compound name [14C]-apixaban, route oral. The essentials: as §5
For data set [15], the system named is Rattus norvegicus. The experiment in a line: Biodistribution in female Sprague-Dawley rat salivary gland at 5 mg/kg, po administered as single dose measured after 8 hrs. Set-up: dose 5 mg/kg, dosed compound name [14C]-apixaban, route oral. The method in brief: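 [14C]apixaban (20 μCi/mL in dosing solution) in 0.5% Tween 80 in Labrafil given by oral gavage to fasted female rats, 206-213 g, at 100 μCi/kg. One rat per time point was euthanized and snap-frozen. Sagittal 40 µm whole-body sections were read by QWBA phosphor imaging against [14C]glucose standards. Results are in µg eq apixaban/g, with LLOQ 0.037 μg eq/g.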

The test system of data set [16] is Thymus. Kind of data set: Biodistribution in female Sprague-Dawley rat thymus at 5 mg/kg, po administered as single dose measured after 1 hr. Set-up: dose 5 mg/kg, dosed compound name [14C]-apixaban, route oral. The essentials:
as §2

For data set [17], the system named is Spleen. The experiment in a line: Biodistribution in pregnant Sprague-Dawley rat spleen at 5 mg/kg, po administered as single dose measured after 48 hrs. Set-up: dose 5 mg/kg, dosed compound name [14C]-apixaban, route oral. The method in brief: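 Pregnant SD rats (270-319 g) were fasted overnight and given one oral gavage of 5 mg/kg (100 μCi/kg) in 0.5% Tween 80 in Labrafil. One rat was euthanized per time point (0.5, 1, 4, 8, 24, 48 h) and the carcass frozen. 40 µm sagittal sections were phosphor-imaged against [14C]glucose standards and results reported as µg eq/g; LLOQ 0.037 µg eq/g.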

For the compound `COc1ccc(-n2nc(C(N)=O)c3c2C(=O)N(c2ccc(N4CCCC[14C]4=O)cc2)CC3)cc1`, the Radiolabel recovery with Heart [1] was 0.08 ugequiv/g; in the data set with Lung [2], 0.7 ugequiv/g; with Spleen [3], 0.45 ugequiv/g; in the data set on Lung [4], below 0.037 ugequiv/g; in the data set on Lung [5], 0.883 ugequiv/g; in the data set on Rattus norvegicus [6] it was below 0.037 ugequiv/g. The Radiolabel recovery with Liver was 7.38 ugequiv/g; in the data set with Pancreas it was 0.62 ugequiv/g; with Harderian gland, “Not detected assumed BLQ”; in the data set with Muscle tissue it was “Not detected assumed BLQ”; with Brain [7], “Not detected assumed BLQ”; in the data set with Heart [8], 0.7 ugequiv/g. Further, the Radiolabel recovery result in the data set on Rattus norvegicus [9] is “Not detected assumed BLQ”; with Rattus norvegicus [10], “Not detected assumed BLQ”; in the data set with Thymus [11] it was “Not detected assumed BLQ”; in data set [12] it was 8.92 µg/mL; in the data set on Brain [13] it was below 0.037 ugequiv/g; in the data set with Rattus norvegicus [14] it was “Not detected assumed BLQ”. For the same compound, the results for the Radiolabel recovery in the data set on Rattus norvegicus [15], in the data set with Thymus [16] and with Spleen [17] were 0.13 ugequiv/g, 0.27 ugequiv/g and “Not detected assumed BLQ”, respectively. In addition, the AUC in the data set with Plasma is 3470 ngequiv.hr/g; in the data set on Blood, 7200 ngequiv.hr/g.

Source of the values: ChEMBL document CHEMBL3525963, “Tissue distribution and elimination of [14C]apixaban in rats” (Drug Metab Dispos, 2011).
